Measured values: PubChem BioAssay
Calls of active or inactive are those of the source.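 Rule for the calls, unless noted: active = viability loss from added drug above about 55%, and viability with drug at most 40%, in both replicates (limit read from the data, passing the limit was not always enough); inconclusive = both conditions met in only one replicate; inactive = neither replicate meets both conditions.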

What was measured:
[1] = HUVEC growth inhibition – cell-based, human, primary screen (AID 575;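 active = viability at or below 30% in both replicate assays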;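 note: 100% = median of untreated cell wells with 0.1% DMSO on each plate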); details: HUVEC proliferation, CellTiter-Glo luminescence, 72 h; at 10 µM; stronger effect = lower value
Outline: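 Test system: primary human umbilical vein endothelial cells; medium: endothelial basal medium with 2% FBS plus growth supplements; dosing: 10 µM compound only; times: 72 h treatment at 37 °C; signal: CTG luminescence; read-out: % viability relative to median vehicle-well signal on each plate; control set: vehicle and MePR control wells; plate: 384-well, collagen-coated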

[2] = H69AR cell proliferation blockers – human, duplicate replicates, primary screen (AID 580;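 active = viability at or under a set limit in both replicates, limit being median viability minus 3 SD, cut at about 48% in these data, passing the limit was not always enough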;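 note: 100% = mean luminescence of untreated wells and 0% = no signal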); details: H69AR lung tumor cells viability, ATP luminescence, 72 h; at 10 µM; stronger effect = lower value
[3] = MRP1 drug-resistance reversers in H69AR cells – cell-based, doxorubicin co-treatment, pilot screen (AID 601); details: CellTiter-Glo, 72 h, at 10 µM; for differential viability (reversal): stronger effect = higher value
[4] = yeast transport mutant growth inhibition pilot in 384-well plates, post-Golgi transport modulator project (AID 636; in the data active = inhibition above about 31%); details: absorbance 615 nm, about 18 h, stronger effect = higher value
[5] = growth suppression of yeast trafficking mutant, preliminary HTS, modulators of trafficking downstream of Golgi apparatus project, 1536-format plate, OD 615 nm (AID 637; in the data active = inhibition above about 30%); details: yeast transport mutant growth, absorbance 615 nm, 18 h; stronger effect = higher value
[6] = H69AR cells + 2 uM doxorubicin, measured here: viability with 2 uM doxorubicin, stronger effect = lower value
[7] = H69AR cells, compound alone cytotoxicity

Structure (SMILES) | viability [1] | viability [2] | differential viability (reversal) ([3]; H69AR cells + 2 uM doxorubicin) | viability [3, 6] | viability [3, 7] | inhibition [4] | inhibition [5]
CN(c1ccccc1)S(=O)(=O)c1cc(C(=O)N2CCN(c3ccccn3)CC2)ccc1Cl | 45.3% (inactive) | 88.5% (inactive) | 10.1% (inactive) | 78.4% | 88.5% | 0.39% (inactive) | 2.22% (inactive)
CSc1cccc(NC(=O)CN(C)S(=O)(=O)c2ccccc2)c1 | 74.9% (inactive) | 95.1% (inactive) | 15.1% (inactive) | 80% | 95.1% | -4.93% (inactive) | 1.27% (inactive)
O=C(NCCN1CCCCCC1)c1ccc(N2CCCC2=O)cc1 | 91% (inactive) | 95.9% (inactive) | 3.38% (inactive) | 92.5% | 95.9% | -7.2% (inactive) | 12.5% (inactive)
O=C(C1CCN(S(=O)(=O)c2ccc(-n3cnnn3)cc2)CC1)N1CCN(c2ccccc2)CC1 | 103% (inactive) | 94.5% (inactive) | 2.88% (inactive) | 91.6% | 94.5% | -1.43% (inactive) | 0.48% (inactive)
CCCN(CCC)CCCNS(=O)(=O)c1ccc2c(c1)oc(=O)n2C | 92.2% (inactive) | 94.7% (inactive) | 0.825% (inactive) | 93.8% | 94.7% | -4.4% (inactive) | -4.44% (inactive)
CC1(c2ccc(OC(F)F)cc2)NC(=O)N(CC(=O)Nc2ccc3c(c2)OCO3)C1=O (stereo not given) | 81.6% (inactive) | 91.7% (inactive) | -2.95% (inactive) | 94.7% | 91.7% | -5.71% (inactive) | -3.65% (inactive)
O=S(=O)(c1ccccc1)N1CCSC1c1ccco1 (stereo not given) | 83.6% (inactive) | 72.2% (inactive) | -15.6% (inactive) | 87.9% | 72.2% | -0.13% (inactive) | 5.56% (inactive)
CCCCCCNC(=O)c1c(N)n(/N=C/c2ccco2)c2nc3ccccc3nc12 | 53.7% (inactive) | 78.4% (inactive) | -0.96% (inactive) | 79.4% | 78.4% | -4.4% (inactive) | -0.16% (inactive)
CCCc1n[nH]c2c1/C(=N/O)CC(c1ccccc1)C2 (stereo not given) | 49.5% (inactive) | 66.1% (inactive) | -14.4% (inactive) | 80.6% | 66.1% | -2.34% (inactive) | 2.86% (inactive)
COc1ccc(OC(C)C(=O)N2CCN(c3ccccn3)CC2)cc1 (stereo not given) | 106% (inactive) | 94.4% (inactive) | 5.04% (inactive) | 89.3% | 94.4% | -3.95% (inactive) | -0.32% (inactive)
O=C(Nc1cc(C(F)(F)F)ccc1Cl)C1CCN(c2nnc(-n3cccc3)s2)CC1 | 80.2% (inactive) | 70.9% (inactive) | 7.64% (inactive) | 63.3% | 70.9% | -6% (inactive) | 2.22% (inactive)
COc1ccc(C(=O)Cn2nnc(-c3cccs3)n2)cc1 | 102% (inactive) | 90.9% (inactive) | 4.98% (inactive) | 85.9% | 90.9% | -6.67% (inactive) | -3.65% (inactive)
CCN(CC(=O)O)S(=O)(=O)c1cc(Cl)ccc1Cl | 96.5% (inactive) | 90.9% (inactive) | -1.08% (inactive) | 92% | 90.9% | -7.2% (inactive) | -1.75% (inactive)
COc1cccc(-c2noc(CCC(=O)NC3CCCCC3)n2)c1 | 91.5% (inactive) | 97.6% (inactive) | 0.295% (inactive) | 97.3% | 97.6% | -2.63% (inactive) | -5.4% (inactive)
COc1cccc(-n2c(SCC(=O)OC(C)C)nnc2-c2cccnc2)c1 | 88.3% (inactive) | 97.4% (inactive) | 4.17% (inactive) | 93.2% | 97.4% | -1.32% (inactive) | -3.02% (inactive)
CCOC(=O)c1sc(NC(=O)CSc2nc3c(cc2C#N)CCC3)c(C#N)c1C | 74.7% (inactive) | 91.1% (inactive) | -8.41% (inactive) | 99.5% | 91.1% | -5% (inactive) | -0.32% (inactive)
Cc1ccc(CC23CN4CCN(CC(C4)C2O)C3)c(C)c1 (stereo not given) | 109% (inactive) | 94.6% (inactive) | 8.52% (inactive) | 86.1% | 94.6% | -2.37% (inactive) | 3.02% (inactive)
Cc1onc(-c2c(Cl)cccc2Cl)c1C(=O)NCCCN1CCOCC1 | 108% (inactive) | 100% (inactive) | -1.13% (inactive) | 101% | 100% | -2.5% (inactive) | -2.22% (inactive)
CC(=O)Nc1ccc(NC(=O)c2ccccc2F)cc1 | 110% (inactive) | 108% (inactive) | 16.1% (inactive) | 92.2% | 108% | -1.82% (inactive) | -4.13% (inactive)
COCCN(CC(=O)Nc1ccccc1C)S(=O)(=O)c1ccc(S(=O)(=O)N2CCCC2)cc1 | 101% (inactive) | 95.7% (inactive) | 4.26% (inactive) | 91.5% | 95.7% | -7.2% (inactive) | 4.13% (inactive)
